# Results collected from several papers.
# FLT3: Receptor-type tyrosine-protein kinase FLT3 (FLT3, Homo sapiens, UniProt P36888)
# FLT3 R834Q: Receptor-type tyrosine-protein kinase FLT3 (FLT3, Homo sapiens, UniProt P36888, R834Q)
# FLT3 autoinhibited: Receptor-type tyrosine-protein kinase FLT3, autoinhibited (FLT3, Homo sapiens, UniProt P36888)
# FLT3 D835V/ITD: Receptor-type tyrosine-protein kinase FLT3 (FLT3, Homo sapiens, UniProt P36888, D835V/ITD)
# FLT3 ITD: Receptor-type tyrosine-protein kinase FLT3 (FLT3, Homo sapiens, UniProt P36888, ITD)
# FLT3 D835Y: Receptor-type tyrosine-protein kinase FLT3 (FLT3, Homo sapiens, UniProt P36888, D835Y)
# FLT3 N841I: Receptor-type tyrosine-protein kinase FLT3 (FLT3, Homo sapiens, UniProt P36888, N841I)
# FLT3 D835H: Receptor-type tyrosine-protein kinase FLT3 (FLT3, Homo sapiens, UniProt P36888, D835H)
# FLT3 K663Q: Receptor-type tyrosine-protein kinase FLT3 (FLT3, Homo sapiens, UniProt P36888, K663Q)
Compound,target,test,setting,remaining binding [%]
C[C@@H]1CCN(c2nccc(-c3cnn4ncccc34)n2)C1,FLT3,binding,1 µM,100
Nc1ncc2c(n1)-c1c([nH]c3ccc(C#CC4CC4)cc13)CCCC2,FLT3 R834Q,"binding, competition with immobilised ligand",1 µM,79
COc1cc(-c2cn(C3CCc4ccccc4N(CC(F)(F)F)C3=O)nn2)ccc1-n1ccc(C)n1 (stereo not drawn),FLT3,"cell-free assay, competition with immobilised ligand",1 µM,85
O=C(NCC1CCOCC1)c1n[nH]cc1NC(=O)c1c(F)cccc1F,FLT3,"binding, competition with immobilised ligand",1 µM,92
CCN1CCN(Cc2ccc(C(=O)Nc3ccc(C)c(Oc4ccc5c(c4)CC(=O)N5)c3)cc2C(F)(F)F)CC1,FLT3 R834Q,"binding, competition with immobilised ligand",1 µM,100
C[C@@H](c1ccc(-n2cnc3c(N)ncnc32)cc1)N1CCc2nn(C)c(Cc3ccccc3)c2C1=O,FLT3 R834Q,"binding, competition with immobilised ligand",0.1 µM,88
CN(C)c1nccc(-c2cnc3ncccn23)n1,FLT3 autoinhibited,binding,1 µM,72
O=C(c1ccc(Nc2ncc(Cl)c(-c3ccc(Cl)s3)n2)cc1)N1CCC(N2CCCC2)CC1,FLT3 D835V/ITD,"binding, competition with immobilised ligand",1 µM,1.1
O=C(NC1CCC1)c1ccc2nc(-c3cccc(NS(=O)(=O)NCCN4CCCCC4)c3)cn2c1,FLT3 ITD,"cell-free assay, competition with immobilised ligand",10 µM,100
NS(=O)(=O)c1cc(NC(=O)C2(c3ccccc3Cl)CC2)ccc1Oc1cccc(Cl)c1,FLT3 D835Y,"cell-free assay, competition with immobilised ligand",1 µM,100
c1cncc(-c2cccc(Nc3nccc(NC4CCCCC4)n3)c2)c1,FLT3 N841I,"binding, competition with immobilised ligand",10 µM,1.6
C[C@H](c1cccc(C#N)c1)n1cc(Cl)cc(C(N)=O)c1=N,FLT3 R834Q,"cell-free assay, competition with immobilised ligand",1 µM,100
C=CC(=O)N1CCC(C(=O)NCC(=O)N2CCN(c3nc(-c4cnc(N)nc4C(F)F)nc(N4CCOCC4)n3)CC2)CC1,FLT3 D835H,"binding, competition with immobilised ligand",1 µM,100
Cc1cnc(Nc2ccc(C(=O)N3CCC(N4CCCC4)CC3)cc2)nc1-c1cc2ccccc2s1,"Receptor-type tyrosine-protein kinase FLT3 (FLT3, Homo sapiens, UniProt P36888, F691L/ITD)","binding, competition with immobilised ligand",1 µM,18
O=C(NCCCC1CCCCC1)c1ccc(CNC(=O)c2cnn(-c3ccccc3)c2C(F)(F)F)cc1,FLT3 D835V/ITD,"cell-free assay, competition with immobilised ligand",0.1 µM,100
F[C@@H]1CCN(c2nccc(-c3cnn4ncccc34)n2)C1,FLT3 R834Q,binding,1 µM,100
COc1cnc(Nc2cccc(S(N)(=O)=O)c2)nc1N1CCN(c2ccccc2)C(=O)C1,FLT3 N841I,"binding, competition with immobilised ligand",1 µM,96
O=C(c1ccc(Nc2ncc(Cl)c(-c3cc4ccccc4s3)n2)cc1)N1CCC(N2CCCC2)CC1,FLT3 D835H,"binding, competition with immobilised ligand",1 µM,2.4
CC1CCCN1c1nccc(-c2cnn3ncccc23)n1 (stereo not drawn),FLT3,binding,1 µM,100
Cc1noc([C@H]2C[C@@H](c3ccc(C(F)(F)F)cc3)CN(C(=O)N3CCS(=O)(=O)C3)C2)n1,FLT3 R834Q,"cell-free assay, competition with immobilised ligand",1 µM,91
CN(c1nccc(-c2cnn3ncccc23)n1)C1CC1,FLT3 D835Y,binding,1 µM,85
CNC(=O)[C@@H]1CC[C@@H](n2c(-c3ccc4cnccc4c3)nc3ccc(C(=O)NCc4cccc(C(N)=O)c4)cc32)C1,FLT3 K663Q,"binding, competition with immobilised ligand",1 µM,99
CN1CCN(c2ccc(Nc3nccc(-c4ccccc4)n3)cc2C(F)(F)F)CC1,FLT3 N841I,binding,10 µM,3.5
c1ccc(N2CCN(Cc3nc4ccccc4[nH]3)CC2)nc1,FLT3,"binding, competition with immobilised ligand",1 µM,100
COc1ccnn2ncc(-c3ccnc(N(C)C)n3)c12,FLT3 K663Q,binding,1 µM,100
CC(C)CC(=O)N1CCc2nc(-c3ccc(Br)cc3)nc(N(C)Cc3ccccc3)c2C1,FLT3 K663Q,"cell-free assay, competition with immobilised ligand",0.1 µM,100
CC(C)(C)c1ccc(-c2nc(CBr)nn2-c2cccc(O)c2)cc1,FLT3,"cell-free assay, competition with immobilised ligand",10 µM,82
CN1CCN(c2ccc(Nc3nccc(-c4cccc([N+](=O)[O-])c4)n3)cc2C(F)(F)F)CC1,FLT3 D835Y,binding,10 µM,0
COc1cnc(Nc2cccc(S(N)(=O)=O)c2)nc1N1CCN(c2ccccc2)CC1,FLT3 K663Q,"binding, competition with immobilised ligand",1 µM,36
COc1ncc2cc3ccccc3nc2c1C#N,FLT3 ITD,"cell-free assay, competition with immobilised ligand",5 µM,94
O=C(NCCCN1CCOCC1)c1ccc(Nc2nccc(-c3cc4ccccc4s3)n2)cc1,FLT3 K663Q,"binding, competition with immobilised ligand",1 µM,35
CCC(=N\O)/C(C)=C/c1ccc(F)cc1,FLT3 autoinhibited,"cell-free assay, competition with immobilised ligand",1 µM,86
O=C(NCCCN1CCOCC1)c1ccc(Nc2ncc(Cl)c(-c3ccc(Cl)s3)n2)cc1,FLT3 autoinhibited,"binding, competition with immobilised ligand",1 µM,5.5
N[C@H]1CCN(c2nccc(-c3cnn4ncccc34)n2)C1,FLT3 N841I,binding,1 µM,84
O=C(c1ccc(Nc2nccc(-c3cc4ccccc4s3)n2)cc1)N1CCC(N2CCCC2)CC1,FLT3 R834Q,"binding, competition with immobilised ligand",1 µM,30
O=C(Nc1c[nH]nc1C(=O)NC1CCNCC1)c1cc(F)cc(F)c1,FLT3 K663Q,"binding, competition with immobilised ligand",1 µM,96
